Only some compounds are listed: those with a hit (about 2.6% of all), similar ones and a draw of the others.
esBAF inh = SWI/SNF esBAF complex inhibition | mouse ES cells, Bmi1-luciferase knock-in reporter, 24 h; 100% = twice the neutral-well signal | reporter increase, % at 12.5 µM | 350,000 compounds, 2% hits | AID 602393; in the data active means activation above about 40%; inconclusive means no clear call, values can overlap the other calls;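 further: 0% = median of the plate's neutral control wells and 100% = double that signal; a rise in the Bmi1 reporter signal indicates esBAF inhibition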
Vif imaging = HIV Vif inhibition. 340,000 compounds, 0.35% hits. inhibition, % at 7.49 µM. AID 602346. HEK293T cells, Vif self-association by quenched fluorescence, imaging, 24 h; in the data active means inhibition above about 50%, passing the limit was not always enough; inconclusive means no clear call, values can overlap the other calls; inactive means below about 31%
Wnt act = Wnt/beta-catenin pathway activation | 300,000 compounds, 1.2% hits | activation, % at 9.35 µM | Wnt/beta-catenin reporter cell assay, activator, plate reader; in the data active means activation above about 30%, passing the limit was not always enough; inconclusive means no clear call, values can overlap the other calls;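 further: 0% = neutral control wells and 100% = positive control wells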
XiGFP reactiv = X-chromosome reactivation activator. activation, % at 7.58 µM. 360,000 compounds, 0.055% hits. XiGFP mouse fibroblasts, % GFP-positive cells imaging, 3 d; cells co-treated with 5-aza-dC sensitizer; scaled so ellipticine positive control = 100%;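 active means mean normalized replicate activation at least 10% and every replicate at or above 10%; inconclusive means only one of the two criteria met; inactive means mean below 10% and not all replicates reach 10%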;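 further: 0% = median of on-plate neutral control wells and 100% = ellipticine 6 µM median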
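System: XiGFP fibroblasts, SV40-immortalized. Medium: DMEM plus 5-aza-dC sensitizer. Doses: single point. Timing: 3 d treatment, 15 min room-temperature fixation. Control set: ellipticine 6 µM.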
MITF act = increases MITF-driven TRPM1 promoter luciferase signal. SK-MEL-5 TRPM1-promoter luciferase, 24 h; % of positive control, neutral wells = 0. activation, % at 12.5 µM. 300,000 compounds, 0.75% hits;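 active means mean activation of at least 80% with every replicate also reaching 80%; inconclusive means mean reaches 80% but some replicate falls short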;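 further: 0% = neutral control wells and 100% = parthenolide positive control wells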
Active calls of the source: *; ? = inconclusive; . = not tested or not shown.

SMILES	esBAF inh	Vif imaging	Wnt act	XiGFP reactiv	MITF act
Clc1ccc(Cc2nc(-c3ccncc3)no2)cc1	.	-2	-2	0	5
COc1ccc(C(=O)c2cc3cccc(OC)c3o2)cc1	60*	3	10	1	52
COc1ccc(NC(=O)Nc2ccc(F)c(Cl)c2)cc1	.	-9	45*	0	127*
CCN(CC)C(=O)c1cc2c(=O)n3cccc(C)c3nc2s1	27	0	3	0	-1
O=C(NCCc1ccccc1F)C(=O)Nc1nccs1	29	8	37*	.	24
O=C1C(=Cc2cccs2)CCc2ccccc21	.	.	48*	0	.
O=c1c2ccccc2oc2ccc(-c3ccc4[nH]ccc4c3)cc12	34	-4	-3	0	113*
COc1ccc2c(c1)-c1nc(NC(=O)c3ccco3)sc1CC2	.	0	64*	0	85*
O=C1CC(c2ccccc2)Sc2nc3ccccc3n21 (centres undefined)	.	15	35*	0	57
O=C(Cc1ccccc1)N1CC2(C1)[C@@H](c1ccccc1)[C@@H](CO)N2C(=O)c1cccnc1	.	.	.	0	.
O=C(NC1CCCC1)C(c1ccco1)N(C(=O)c1ccco1)c1ccccc1 (centres undefined)	3	-9	0	0	-4
C[n+]1c(/C=C/c2ccc(O)cc2)ccc2ccccc21	62*	12	24	0	30
C=C(C)C1CC=C(C)/C(=N/NC(=O)c2ccoc2C)C1 (centres undefined)	73*	8	.	0	29
O=C(NCc1cccs1)c1cc(-c2cccs2)on1	?	-2	.	.	61
COc1ccc(/C=C2\SC(=O)N(CCNC(=O)CCS(=O)(=O)c3ccc(C)cc3)C2=O)cc1	.	-3	33*	0	55
O=[N+]([O-])c1ccccc1N/N=C/c1ccc2c(c1)OCO2	-14	7	53*	0	22
O=C(c1ccc(Br)cc1)c1coc2ccc(O)cc12	.	-9	40*	0	?
CCC(=O)Nc1ccc(NC(=O)c2ccco2)c(OC)c1	23	0	41*	.	57
CC(C)NC(=O)N(C)C[C@@H]1Oc2c(N)cccc2C(=O)N(C)C[C@@H]1C	.	.	.	0	.
NC(=O)c1cc(Cl)ccc1OCC(=O)Nc1ccc2c(c1)OCO2	-48	10	68*	0	57
CC(=O)Nc1ccc(OC/C=C(\C)Cl)cc1	55*	0	.	.	29
C[C@H]1CN([C@@H](C)CO)C(=O)c2cccc(NS(=O)(=O)c3ccc(F)cc3)c2O[C@H]1CN(C)Cc1ccc(C(=O)Nc2ccccc2N)cc1	.	.	.	1	.
O=C(Nc1ccc(-c2nc3cccnc3s2)cc1)c1ccc(Br)o1	32	1	39*	0	.
O=C(CNC(=O)c1cccs1)Nc1ncccc1O	-4	13	0	0	3
COc1ccc(N2CCN(CCCNC(=O)C(=O)c3c(C)n(C)c4ccccc34)CC2)cc1	1	54*	2	0	-6
SMILES	esBAF inh	Vif imaging	Wnt act	XiGFP reactiv	MITF act
C[C@@H]1CCCCO[C@@H](CN(C)C(=O)C2CCCCC2)[C@@H](C)CN([C@H](C)CO)C(=O)c2cc(NS(C)(=O)=O)ccc2O1	-3	.	.	0	.
Cc1ccc(NC(=O)c2ccoc2C)cc1C	.	3	31*	0	25
O=C(c1cccc(F)c1)N1CCCCN2[C@H](CO)[C@H](c3ccc(/C=C/c4ccccc4)cc3)[C@H]2C1	.	.	.	0	.
COc1cc(C2c3cc4c(cc3C3OC(=O)C2C3CO)OCO4)cc(OC)c1OC (centres undefined)	-16	.	-10	0	.
COc1ccc(-n2nc(C(=O)NCC(=O)N3CCC(C)CC3)c3ccccc3c2=O)cc1Cl	47*	4	8	0	79
C[C@H](CO)N1C[C@H](C)[C@H](CN(C)S(=O)(=O)c2ccc(Cl)cc2)Oc2c(NC(=O)C3CCOCC3)cccc2C1=O	-4	.	.	3	.
CCOC(=O)COc1ccc2c(=O)c(-c3ccccc3)coc2c1	-2	1	-2	0	20
Nc1nc(CSC(=S)N2CCCCC2)nc(Nc2ccccc2)n1	.	-3	?	0	50
CN(C)CC(=O)Nc1ccc2c(c1)[C@@H]1C[C@H](CC(=O)N3CCCCC3)O[C@@H](CO)[C@@H]1O2	-2	.	.	0	.
CCCC(=O)Nc1sc2c(c1C#N)CCCCC2	85*	1	2	.	51
COCc1cn(CC[C@@H]2CC[C@@H](NC(=O)Nc3ccc(Cl)cc3)[C@H](CO)O2)nn1	-1	.	.	-1	.
CSc1nc2ccc(NC(=O)c3ccc(=O)n(C)n3)cc2s1	.	0	13	0	4
C[C@H](CO)N1C[C@H](C)[C@@H](CN(C)C(=O)Nc2ccccc2)Oc2c(NC(=O)c3cnccn3)cccc2C1=O	-1	.	.	0	.
CCN(Cc1ccccc1)C(=O)c1ccc(CNS(=O)(=O)c2ccc(C)cc2)cc1	.	-3	-7	0	20
O=C(c1ccc(Cl)cc1)c1coc2ccc(O)cc12	9	-6	.	.	87*
CN(c1ccccc1)c1nc2ccsc2c(=O)s1	47*	7	7	.	99*
Oc1ccc(Nc2ncnc3scc(-c4ccccc4)c23)cc1	.	15	-1	0	-13
CCc1ccc(NC(=O)N2CCC(c3ccccc3)C2)cc1 (centres undefined)	.	-2	1	0	56
COc1ccccc1-c1ccc(NC2CCCCC2)nn1	.	-4	.	.	83*
CNc1nn(-c2cccc(Cl)c2)nc1N	62*	-12	.	.	57
CCC(C)C(=O)Nc1nnc(-c2cccs2)s1 (centres undefined)	?	8	34*	.	.
CNc1nc2cc([N+](=O)[O-])c([N+](=O)[O-])cc2nc1NC	.	-29	-4	0	-38
CCC(=O)N1CC(=O)N2[C@H](C1)[C@@H](c1ccc(-c3cccnc3)cc1)[C@@H]2CO	.	.	.	0	.
COc1ccc(C#Cc2c(-c3ccccc3)n(C)c3ccccc23)cc1	1	-5	-4	0	-18
CCNC(=O)Nc1ccc2c(c1)C(=O)N(C)[C@@H]1CC[C@@H](CC(=O)NCc3cccc(F)c3)O[C@@H]1CO2	3	.	.	0	.
Cc1ccc(OCc2ccc(C(=O)Nc3nccs3)o2)cc1	21	1	.	.	.
COc1ccc(C(=O)c2ccc(OC)cc2O)c(O)c1	50*	32	24	.	75
Cc1ccc(N2Cc3ccccc3C2=S)cc1	73*	2	16	0	74
CC(=O)N(C)C[C@H]1Oc2ccc(NC(=O)NC(C)C)cc2C(=O)N(C)C[C@H]1C	.	.	.	0	.

Bioassay records (PubChem BioAssay)
